The source made the active and inactive calls. The rule behind the calls is not given here.
Tests used:
A549 [1] = assay: Cell cycle arrest in human A549 cells assessed as accumulation at G1 phase at 1 uM after 72 hrs by propidium iodide staining based flow cytometry (reference value: 40.9%); type: functional
How it was run: (§1)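 A549 cells treated 72 h in RPMI1640 with 10% dFBS and 2 nM LCV. Washed twice in ice-cold PBS and fixed in 70% ethanol at 4 °C overnight. Stained ≥20 min at room temperature in the dark with 50 μg/mL PI and 100 μg/mL RNase. Phase percentages from 1 × 10^4 cells by flow cytometry. DMSO-treated cells as reference.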

A549 [2] = assay: Cell cycle arrest in human A549 cells assessed as accumulation at G2 phase at 1 uM after 72 hrs by propidium iodide staining based flow cytometry (reference value: 7.8%); type: functional; how it was run: as §1
A549 [3] = assay: Cell cycle arrest in human A549 cells assessed as accumulation at S phase at 1 uM after 72 hrs by propidium iodide staining based flow cytometry (reference value: 51.3%); type: functional; how it was run: as §1
NCI-H1299 = assay: Antiproliferative activity against human NCI-H1299 cells after 48 hrs by MTS assay; type: functional; details: NCI-H1299, 48 h
How it was run: (§2)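 Cells in RPMI-1640 or DMEM with 10% FBS, 37 °C, 5% CO2. Exponentially growing cells seeded at 5 × 10^3 per well and grown 12 h. Compounds added at 10 nM to 100 μM for 48 h. MTS reagent added for 3 h, then OD read at 490 nm. 0.1% DMSO as control. Mean viability from three independent experiments.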

HeLa = assay: Antiproliferative activity against human HeLa cells after 48 hrs by MTS assay; type: functional; how it was run: as §2
HT-29 = assay: Antiproliferative activity against human HT-29 cells after 48 hrs by MTS assay; type: functional; details: HT-29, 48 h; how it was run: as §2
A549 [4] = assay: Antiproliferative activity against human A549 cells after 48 hrs by MTS assay; type: functional; details: A549, 48 h; how it was run: as §2
HCT-116 = assay: Antiproliferative activity against human HCT116 cells after 48 hrs by MTS assay; type: functional; details: HCT-116, 48 h
HL-60 [5] = assay: Antiproliferative activity against human HL60 cells after 48 hrs by MTS assay; type: functional; details: HL-60, 48 h; how it was run: as §2
[6] = target: T1, Dihydrofolate reductase (Homo sapiens) (UniProt P00374); assay: Inhibition of recombinant human DHFR at 100 uM using dihydrofolate as substrate in presence of NADPH by spectrophotometric method relative to control
T1 sequence (whole entry): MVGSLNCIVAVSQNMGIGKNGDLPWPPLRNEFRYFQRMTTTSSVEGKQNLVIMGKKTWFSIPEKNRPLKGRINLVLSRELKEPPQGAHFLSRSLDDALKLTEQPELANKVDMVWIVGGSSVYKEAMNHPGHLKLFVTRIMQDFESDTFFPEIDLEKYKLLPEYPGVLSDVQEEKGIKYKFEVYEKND
How it was run: (§3)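 Recombinant human DHFR assayed with 0.1 mM dihydrofolate, 0.3 mM NADPH and 100 mM KCl, pH 7.5, 32 °C. Reaction started by adding enzyme and followed as OD change at 340 nm. Percent inhibition recorded at 1, 10 and 100 μM.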

A549 [7] = assay: Induction of apoptosis in human A549 cells assessed as late apoptotic cells at 1 uM after 72 hrs by Annexin V-FITC/propidium iodide staining based flow cytometry (reference value: 1.24%); type: functional
How it was run: (§4)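 A549 cells exposed 72 h in RPMI with 10% dFBS and 2 nM LCV, with an untreated control. Harvested by trypsinization and washed twice in cold PBS. Stained with annexin V-FITC/PI and ≥1 × 10^4 cells analyzed by flow cytometry. Quadrants: LR early apoptosis, UR late apoptosis/necrosis, UL dead, LL viable.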

A549 [8] = assay: Induction of apoptosis in human A549 cells assessed as early apoptotic cells at 1 uM after 72 hrs by Annexin V-FITC/propidium iodide staining based flow cytometry (reference value: 0.32%); type: functional; how it was run: as §4
[9] = target: T1, Dihydrofolate reductase (Homo sapiens); assay: Inhibition of recombinant human DHFR at 1 to 10 uM using dihydrofolate as substrate in presence of NADPH by spectrophotometric method; how it was run: as §3
A549 [10] = assay: Cell cycle arrest in human A549 cells assessed as accumulation at S phase at 10 uM after 72 hrs by propidium iodide staining based flow cytometry (reference value: 51.3%); type: functional; how it was run: as §1
A549 [11] = assay: Cell cycle arrest in human A549 cells assessed as accumulation at G2 phase at 10 uM after 72 hrs by propidium iodide staining based flow cytometry (reference value: 7.8%); type: functional; how it was run: as §1
HL-60 [12] = assay: Antiproliferative activity against human HL60 cells up to 1000 uM after 48 hrs in presence of excess of thymidine by MTS assay; type: functional, cell-based
A549 [13] = assay: Cell cycle arrest in human A549 cells assessed as accumulation at G1 phase at 10 uM after 72 hrs by propidium iodide staining based flow cytometry (reference value: 40.9%); type: functional; how it was run: as §1
A549 [14] = assay: Induction of apoptosis in human A549 cells assessed as late apoptotic cells at 10 uM after 72 hrs by Annexin V-FITC/propidium iodide staining based flow cytometry (reference value: 1.24%); type: functional; how it was run: as §4
A549 [15] = assay: Induction of apoptosis in human A549 cells assessed as live cells at 1 uM after 72 hrs by Annexin V-FITC/propidium iodide staining based flow cytometry (reference value: 94.86%); type: functional; how it was run: as §4
A549 [16] = assay: Induction of apoptosis in human A549 cells assessed as early apoptotic cells at 10 uM after 72 hrs by Annexin V-FITC/propidium iodide staining based flow cytometry (reference value: 0.32%); type: functional; how it was run: as §4
A549 [17] = assay: Induction of apoptosis in human A549 cells assessed as necrotic cells at 10 uM after 72 hrs by Annexin V-FITC/propidium iodide staining based flow cytometry (reference value: 3.58%); type: functional; how it was run: as §4
A549 [18] = assay: Inhibition of colony formation in human A549 cells at 20 uM treated for 48 hrs followed by compound washout measured after 8 days by Giemsa staining based assay; type: functional, cell-based
How it was run: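 About 100 A549 cells per well plated and kept 24 h in RPMI with 10% dFBS and 2 nM LCV at 37 °C, 5% CO2. Compound at 0-20 μM added for 48 h, then medium replaced with drug-free medium for 8 days. Colonies fixed in methanol 30 min, Giemsa-stained 30 min, then counted.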

A549 [19] = assay: Induction of apoptosis in human A549 cells assessed as live cells at 10 uM after 72 hrs by Annexin V-FITC/propidium iodide staining based flow cytometry (reference value: 94.86%); type: functional; how it was run: as §4
HL-60 [20] = assay: Antiproliferative activity against human HL60 cells up to 1000 uM after 48 hrs in presence of excess of adenosine and AICA by MTS assay; type: functional, cell-based
A549 [21] = assay: Induction of apoptosis in human A549 cells assessed as necrotic cells at 1 uM after 72 hrs by Annexin V-FITC/propidium iodide staining based flow cytometry (reference value: 3.58%); type: functional; how it was run: as §4

Row | SMILES | GI50 (NCI-H1299) [µM] | GI50 (HeLa) [µM] | GI50 (HT-29) [µM] | GI50 (A549 [4]) [µM] | GI50 (HCT-116) [µM] | GI50 (HL-60 [5]) [µM] | further results
1 | CCN(Cc1cc2nc(N)[nH]c(=O)c2[nH]1)c1ccc(C(=O)N[C@@H](CCC(=O)O)C(=O)O)cc1 | > 100 | > 100 | > 100 | > 100 | > 100 | > 100 | 
2 | C#CCN(Cc1cc2nc(N)[nH]c(=O)c2[nH]1)c1ccc(C(=O)N[C@@H](CCC(=O)O)C(=O)O)cc1 | > 100 | > 100 | > 100 | > 100 | > 100 | > 100 | 
3 | Nc1nc2c(I)c(CNc3ccc(C(=O)N[C@@H](CCC(=O)O)C(=O)O)cc3)[nH]c2c(=O)[nH]1 | > 100 | > 100 | > 100 | > 100 | > 100 | 54.2 | 
4 | CN(Cc1cc2nc(N)[nH]c(=O)c2[nH]1)c1ccc(C(=O)N[C@@H](CCC(=O)O)C(=O)O)cc1 | > 100 | > 100 | > 100 | > 100 | > 100 | > 100 | 
5 | Nc1nc2c(Br)c(CNc3ccc(C(=O)N[C@@H](CCC(=O)O)C(=O)O)cc3)[nH]c2c(=O)[nH]1 | > 100 | > 100 | > 100 | 83 | > 100 | 40.1 | 

Stronger by GI50 (NCI-H1299), values ahead:

Row | GI50 (NCI-H1299) [µM] | GI50 (HeLa) [µM] | GI50 (HT-29) [µM] | GI50 (A549 [4]) [µM] | GI50 (HCT-116) [µM] | GI50 (HL-60 [5]) [µM] | SMILES | further results
6 | 0.072 | > 100 | > 100 | 0.014 | 0.13 | 0.038 | CN(Cc1cnc2nc(N)nc(N)c2n1)c1ccc(C(=O)N[C@@H](CCC(=O)O)C(=O)O)cc1 [METHOTREXATE] | Activity (A549 [1]): 62%; Activity (A549 [2]): 0%; Activity (A549 [3]): 38%
7 | 51.3 | 94.4 | > 100 | 46 | > 100 | 13.5 | Cn1c(CNc2ccc(C(=O)N[C@@H](CCC(=O)O)C(=O)O)cc2)cc2nc(N)[nH]c(=O)c21 | 
8 | 73.1 | 85.1 | > 100 | 79 | > 100 | 47.4 | Nc1nc2cc(CNc3ccc(C(=O)N[C@@H](CCC(=O)O)C(=O)O)cc3)[nH]c2c(=O)[nH]1 | 
9 | 1.72 | 73.1 | 99.1 | 0.73 | 54.6 | 8.92 | Nc1nc2cc(CCc3ccc(C(=O)N[C@@H](CCC(=O)O)C(=O)O)cc3)[nH]c2c(=O)[nH]1 | Activity (A549 [1]): 33.7%; inhibition [6]: 66.7%; Activity (A549 [2]): 15%; Activity (A549 [3]): 51.3%; Activity (A549 [7]): 1.07%; Activity (A549 [8]): 0.39%; inhibition [9]: Active; Activity (A549 [10]): 45.6%; Activity (A549 [11]): 19.4%; Activity (HL-60 [12]): Active; Activity (A549 [13]): 35%; Activity (A549 [14]): 3.21%; Activity (A549 [15]): 94.08%; Activity (A549 [16]): 4.4%; Activity (A549 [17]): 3.56%; inhibition (A549 [18]): Active; Activity (A549 [19]): 88.02%; Activity (HL-60 [20]): Active; Activity (A549 [21]): 4.46%
10 | 68.4 | 82.7 | 98.5 | 57.3 | > 100 | 15.5 | C=CCn1c(CNc2ccc(C(=O)N[C@@H](CCC(=O)O)C(=O)O)cc2)cc2nc(N)[nH]c(=O)c21 | 

— ChEMBL document CHEMBL4190269, “Design, synthesis and biological evaluation of novel 6-substituted pyrrolo [3,2-d] pyrimidine analogues as antifolate antitumor agents” (2017)
